From ChEMBL document CHEMBL1129934, “Synthesis, antimalarial activity, and molecular modeling of tebuquine analogues” (J Med Chem, 1997)

What was measured:
[1] = Cellular accumulation ratio (CAR) for chloroquine sensitive HB3 strain of Plasmodium falciparum; type: functional
Outline: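 IC50 for HB3 measured at a range of inoculum sizes in the [3H]-hypoxanthine 48 h assay. It is extrapolated to zero inoculum to give the absolute IC50. CAR is calculated as (measured IC50 − absolute IC50)/(absolute IC50 × fractional volume of parasitized RBC).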

Plasmodium falciparum [2] = assay: In vitro inhibition of chloroquine-sensitive Plasmodium falciparum HB3; type: functional, organism-based
Outline: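 HB3 parasites kept in human erythrocytes (2–5%) in RPMI 1640 with 25 mM HEPES, 32 mM NaHCO3, 10% human serum, gassed 3% O2/4% CO2/93% N2. 48 h assay: initial parasitemia 1%, 5% hematocrit, ethanol-dissolved drug (final <1% ethanol); [3H]-hypoxanthine (0.5 μCi) added at 24 h, counted after further 24 h. Triplicate; IC50 by probit interpolation of log dose–response.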

Plasmodium falciparum [3] = assay: In vitro inhibition of chloroquine-resistant Plasmodium falciparum K1; type: functional, organism-based
Outline: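 P. falciparum K1 (uncloned, Thailand) kept in human erythrocytes in RPMI 1640 with 25 mM HEPES, 32 mM NaHCO3, 10% human serum, under 3% O2/4% CO2/93% N2. Stocks in ethanol, final <1% ethanol. 48 h test at 1% initial parasitemia, 5% hematocrit, 37 °C; [3H]-hypoxanthine added at 24 h, incorporation counted at 48 h. IC50 by probit interpolation of log dose–response; triplicate.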

| SMILES | CAR [1] | IC50 (Plasmodium falciparum [2]) | IC50 (Plasmodium falciparum [3]) | IC50 (Plasmodium falciparum [3]; Plasmodium falciparum) |
| --- | --- | --- | --- | --- |
| CCNCCCC(C)Nc1ccnc2cc(Cl)ccc12 (configuration not stated) [DESETHYLCHLOROQUINE] | 682 | 17 nM |  |  |
| CC(C)(C)NCc1cc(Nc2ccnc3cc(Cl)ccc23)cc(-c2ccc(Cl)cc2)c1O [TEBUQUINE] | 70200 |  | 42.1 nM |  |
| CCN(CC)CCCC(C)Nc1ccnc2cc(Cl)ccc12 (configuration not stated) | 1860 |  |  |  |
| CCNCc1cc(Nc2ccnc3cc(Cl)ccc23)ccc1O [DESETHYL AMODIAQUINE] | 6410 | 4.5 nM |  |  |
| CCN(CC)Cc1cc(Nc2ccnc3cc(Cl)ccc23)cc(-c2ccc(Cl)cc2)c1F |  | 104 nM |  | 101 nM |
| CCN(CC)Cc1cc(Nc2ccnc3cc(Cl)ccc23)cc(F)c1O | 1510 | 55.2 nM |  |  |
| CCN(CC)Cc1cc(Nc2ccnc3cc(Cl)ccc23)ccc1O | 12600 | 3.7 nM |  | 27.2 nM |
| CC(C)(C)NCc1cc(Nc2ccnc3cc(Cl)ccc23)ccc1O [N-TERT-BUTYL-AMODIAQUINE] | 21100 | 3.7 nM |  |  |
| CCN(CC)Cc1c(O)cc(F)c(Nc2ccnc3cc(Cl)ccc23)c1F | 922 | 47.3 nM |  |  |
| CC(C)(C)NCc1cc(Nc2ccnc3cc(Cl)ccc23)cc(-c2ccc(Cl)cc2)c1F [FLOUROTEBUQUINE] | 1080 | 61.6 nM |  |  |
| CCN(CC)Cc1cc(Nc2ccnc3cc(Cl)ccc23)ccc1F | 1710 | 31.9 nM |  |  |
| CCN(CC)Cc1cccc(Nc2ccnc3cc(Cl)ccc23)c1 | 3090 | 16.2 nM |  |  |
| CC(C)(C)NCc1cc(Nc2ccnc3cc(Cl)ccc23)cc(-c2ccc(Cl)cc2)c1 | 1200 | 56.6 nM |  | 74.2 nM |
